Data published in ChEMBL document CHEMBL1828568, “Novel imaging agents for β-amyloid plaque based on the N-benzoylindole core” (Bioorg Med Chem Lett, 2011).

Assays:
Spleen [1] = assay: Biodistribution in Kunming mouse spleen at 1 uCi, iv after 15 mins by gamma counting; assay type: ADME, organism-based; conditions: in vivo, 0.25 h
In short: (§1)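 125I-labeled tracer given intravenously to normal mice. Organs and blood were sampled at 2, 15, 30, 60, 120 and 240 min after injection. Uptake is expressed as % ID/g, averaged over 5 mice ± SD.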

Kidney [2] = assay: Biodistribution in Kunming mouse kidney at 1 uCi, iv after 2 mins by gamma counting; assay type: ADME, organism-based; conditions: in vivo; in short: as §1
Liver [3] = assay: Biodistribution in Kunming mouse liver at 1 uCi, iv after 15 mins by gamma counting; assay type: ADME, organism-based; conditions: in vivo, 0.25 h; in short: as §1
Spleen [4] = assay: Biodistribution in Kunming mouse spleen at 1 uCi, iv after 30 mins by gamma counting; assay type: ADME, organism-based; conditions: in vivo, 0.5 h; in short: as §1
Muscle tissue [5] = assay: Biodistribution in Kunming mouse muscle at 1 uCi, iv after 2 mins by gamma counting; assay type: ADME, organism-based; conditions: in vivo; in short: as §1
Heart [6] = assay: Biodistribution in Kunming mouse heart at 1 uCi, iv after 240 mins by gamma counting; assay type: ADME, organism-based; conditions: in vivo, 4 h; in short: as §1
Muscle tissue [7] = assay: Biodistribution in Kunming mouse muscle at 1 uCi, iv after 15 mins by gamma counting; assay type: ADME, organism-based; conditions: in vivo, 0.25 h; in short: as §1
Blood [8] = assay: Biodistribution in Kunming mouse blood at 1 uCi, iv after 240 mins by gamma counting; assay type: ADME, organism-based; conditions: in vivo, 4 h; in short: as §1
Liver [9] = assay: Biodistribution in Kunming mouse liver at 1 uCi, iv after 2 mins by gamma counting; assay type: ADME, organism-based; conditions: in vivo; in short: as §1
Lung [10] = assay: Biodistribution in Kunming mouse lung at 1 uCi, iv after 240 mins by gamma counting; assay type: ADME, organism-based; conditions: in vivo, 4 h; in short: as §1
Stomach [11] = assay: Biodistribution in Kunming mouse stomach assessed per organ at 1 uCi, iv after 30 mins by gamma counting; assay type: ADME, organism-based; conditions: in vivo, 0.5 h
In short: (§2)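 Radioiodinated tracers given intravenously to normal mice; organs taken at 2, 15, 30, 60, 120 and 240 min after injection. Uptake expressed as % ID/g, mean ± SD of 5 mice; stomach values carry a table footnote.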

Liver [12] = assay: Biodistribution in Kunming mouse liver at 1 uCi, iv after 30 mins by gamma counting; assay type: ADME, organism-based; conditions: in vivo, 0.5 h; in short: as §1
Blood [13] = assay: Biodistribution in Kunming mouse blood at 1 uCi, iv after 15 mins by gamma counting; assay type: ADME, organism-based; conditions: in vivo, 0.25 h; in short: as §1
Heart [14] = assay: Biodistribution in Kunming mouse heart at 1 uCi, iv after 2 mins by gamma counting; assay type: ADME, organism-based; conditions: in vivo; in short: as §1
Kidney [15] = assay: Biodistribution in Kunming mouse kidney at 1 uCi, iv after 240 mins by gamma counting; assay type: ADME, organism-based; conditions: in vivo, 4 h; in short: as §1
Blood [16] = assay: Biodistribution in Kunming mouse blood at 1 uCi, iv after 60 mins by gamma counting; assay type: ADME, organism-based; conditions: in vivo, 1 h; in short: as §1
Lung [17] = assay: Biodistribution in Kunming mouse lung at 1 uCi, iv after 60 mins by gamma counting; assay type: ADME, organism-based; conditions: in vivo, 1 h; in short: as §1
Stomach [18] = assay: Biodistribution in Kunming mouse stomach assessed per organ at 1 uCi, iv after 60 mins by gamma counting; assay type: ADME, organism-based; conditions: in vivo, 1 h; in short: as §2
Brain [19] = assay: Biodistribution in Kunming mouse brain at 1 uCi, iv after 2 mins by gamma counting; assay type: ADME, organism-based; conditions: in vivo; in short: as §1
Blood [20] = assay: Biodistribution in Kunming mouse blood at 1 uCi, iv after 120 mins by gamma counting; assay type: ADME, organism-based; conditions: in vivo, 2 h; in short: as §1
[21] = Octanol-phosphate buffer partition coefficient, log D of the compound at pH 7.4; assay type: physicochemical
In short: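 Radioiodinated tracer partitioned between n-octanol and PBS at pH 7.4; log D reported as mean ± SD.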

Lung [22] = assay: Biodistribution in Kunming mouse lung at 1 uCi, iv after 120 mins by gamma counting; assay type: ADME, organism-based; conditions: in vivo, 2 h; in short: as §1
Spleen [23] = assay: Biodistribution in Kunming mouse spleen at 1 uCi, iv after 120 mins by gamma counting; assay type: ADME, organism-based; conditions: in vivo, 2 h; in short: as §1
Stomach [24] = assay: Biodistribution in Kunming mouse stomach assessed per organ at 1 uCi, iv after 15 mins by gamma counting; assay type: ADME, organism-based; conditions: in vivo, 0.25 h; in short: as §2
Stomach [25] = assay: Biodistribution in Kunming mouse stomach assessed per organ at 1 uCi, iv after 120 mins by gamma counting; assay type: ADME, organism-based; conditions: in vivo, 2 h; in short: as §2
Liver [26] = assay: Biodistribution in Kunming mouse liver at 1 uCi, iv after 60 mins by gamma counting; assay type: ADME, organism-based; conditions: in vivo, 1 h; in short: as §1
Liver [27] = assay: Biodistribution in Kunming mouse liver at 1 uCi, iv after 240 mins by gamma counting; assay type: ADME, organism-based; conditions: in vivo, 4 h; in short: as §1
Muscle tissue [28] = assay: Biodistribution in Kunming mouse muscle at 1 uCi, iv after 60 mins by gamma counting; assay type: ADME, organism-based; conditions: in vivo, 1 h; in short: as §1
Kidney [29] = assay: Biodistribution in Kunming mouse kidney at 1 uCi, iv after 120 mins by gamma counting; assay type: ADME, organism-based; conditions: in vivo, 2 h; in short: as §1
Heart [30] = assay: Biodistribution in Kunming mouse heart at 1 uCi, iv after 30 mins by gamma counting; assay type: ADME, organism-based; conditions: in vivo, 0.5 h; in short: as §1
Kidney [31] = assay: Biodistribution in Kunming mouse kidney at 1 uCi, iv after 30 mins by gamma counting; assay type: ADME, organism-based; conditions: in vivo, 0.5 h; in short: as §1
Brain [32] = assay: Biodistribution in Kunming mouse brain at 1 uCi, iv after 15 mins by gamma counting; assay type: ADME, organism-based; conditions: in vivo, 0.25 h; in short: as §1
Spleen [33] = assay: Biodistribution in Kunming mouse spleen at 1 uCi, iv after 240 mins by gamma counting; assay type: ADME, organism-based; conditions: in vivo, 4 h; in short: as §1
Spleen [34] = assay: Biodistribution in Kunming mouse spleen at 1 uCi, iv after 60 mins by gamma counting; assay type: ADME, organism-based; conditions: in vivo, 1 h; in short: as §2
Brain [35] = assay: Biodistribution in Kunming mouse brain at 1 uCi, iv after 60 mins by gamma counting; assay type: ADME, organism-based; conditions: in vivo, 1 h; in short: as §1
Blood [36] = assay: Biodistribution in Kunming mouse blood at 1 uCi, iv after 2 mins by gamma counting; assay type: ADME, organism-based; conditions: in vivo; in short: as §1
Heart [37] = assay: Biodistribution in Kunming mouse heart at 1 uCi, iv after 15 mins by gamma counting; assay type: ADME, organism-based; conditions: in vivo, 0.25 h; in short: as §1
Liver [38] = assay: Biodistribution in Kunming mouse liver at 1 uCi, iv after 120 mins by gamma counting; assay type: ADME, organism-based; conditions: in vivo, 2 h; in short: as §1
Brain [39] = assay: Biodistribution in Kunming mouse brain at 1 uCi, iv after 30 mins by gamma counting; assay type: ADME, organism-based; conditions: in vivo, 0.5 h; in short: as §1
Heart [40] = assay: Biodistribution in Kunming mouse heart at 1 uCi, iv after 60 mins by gamma counting; assay type: ADME, organism-based; conditions: in vivo, 1 h; in short: as §1
Kidney [41] = assay: Biodistribution in Kunming mouse kidney at 1 uCi, iv after 15 mins by gamma counting; assay type: ADME, organism-based; conditions: in vivo, 0.25 h; in short: as §1
Blood [42] = assay: Biodistribution in Kunming mouse blood at 1 uCi, iv after 30 mins by gamma counting; assay type: ADME, organism-based; conditions: in vivo, 0.5 h; in short: as §1
Muscle tissue [43] = assay: Biodistribution in Kunming mouse muscle at 1 uCi, iv after 240 mins by gamma counting; assay type: ADME, organism-based; conditions: in vivo, 4 h; in short: as §1
Brain [44] = assay: Biodistribution in Kunming mouse brain at 1 uCi, iv after 120 mins by gamma counting; assay type: ADME, organism-based; conditions: in vivo, 2 h; in short: as §1
Kidney [45] = assay: Biodistribution in Kunming mouse kidney at 1 uCi, iv after 60 mins by gamma counting; assay type: ADME, organism-based; conditions: in vivo, 1 h; in short: as §1
Muscle tissue [46] = assay: Biodistribution in Kunming mouse muscle at 1 uCi, iv after 30 mins by gamma counting; assay type: ADME, organism-based; conditions: in vivo, 0.5 h; in short: as §1
Stomach [47] = assay: Biodistribution in Kunming mouse stomach assessed per organ at 1 uCi, iv after 2 mins by gamma counting; assay type: ADME, organism-based; conditions: in vivo; in short: as §2
Lung [48] = assay: Biodistribution in Kunming mouse lung at 1 uCi, iv after 2 mins by gamma counting; assay type: ADME, organism-based; conditions: in vivo; in short: as §1
Spleen [49] = assay: Biodistribution in Kunming mouse spleen at 1 uCi, iv after 2 mins by gamma counting; assay type: ADME, organism-based; conditions: in vivo; in short: as §1
Lung [50] = assay: Biodistribution in Kunming mouse lung at 1 uCi, iv after 30 mins by gamma counting; assay type: ADME, organism-based; conditions: in vivo, 0.5 h; in short: as §1
Lung [51] = assay: Biodistribution in Kunming mouse lung at 1 uCi, iv after 15 mins by gamma counting; assay type: ADME, organism-based; conditions: in vivo, 0.25 h; in short: as §1
Brain [52] = assay: Biodistribution in Kunming mouse brain at 1 uCi, iv after 240 mins by gamma counting; assay type: ADME, organism-based; conditions: in vivo, 4 h; in short: as §1
Stomach [53] = assay: Biodistribution in Kunming mouse stomach assessed per organ at 1 uCi, iv after 240 mins by gamma counting; assay type: ADME, organism-based; conditions: in vivo, 4 h; in short: as §2
Heart [54] = assay: Biodistribution in Kunming mouse heart at 1 uCi, iv after 120 mins by gamma counting; assay type: ADME, organism-based; conditions: in vivo, 2 h; in short: as §1
Muscle tissue [55] = assay: Biodistribution in Kunming mouse muscle at 1 uCi, iv after 120 mins by gamma counting; assay type: ADME, organism-based; conditions: in vivo, 2 h; in short: as §1

COc1ccc(/C=C/C(=O)n2ccc3cc([125I])ccc32)cc1
Drug uptake (Spleen [1]): 8.04 % ID/g
Drug uptake (Kidney [2]): 12.01 % ID/g
Drug uptake (Liver [3]): 18.05 % ID/g
Drug uptake (Spleen [4]): 7.12 % ID/g
Drug uptake (Muscle tissue [5]): 2.73 % ID/g
Drug uptake (Heart [6]): 1.17 % ID/g
Drug uptake (Muscle tissue [7]): 2.62 % ID/g
Drug uptake (Blood [8]): 2.78 % ID/g
Drug uptake (Liver [9]): 24.76 % ID/g
Drug uptake (Lung [10]): 2.95 % ID/g
Drug uptake (Stomach [11]): 4.92 %ID
Drug uptake (Liver [12]): 14.05 % ID/g
Drug uptake (Blood [13]): 5.82 % ID/g
Drug uptake (Heart [14]): 12.64 % ID/g
Drug uptake (Kidney [15]): 4.05 % ID/g
Drug uptake (Blood [16]): 3.79 % ID/g
Drug uptake (Lung [17]): 6.39 % ID/g
Drug uptake (Stomach [18]): 5 %ID
Drug uptake (Brain [19]): 2.19 % ID/g
Drug uptake (Blood [20]): 3.12 % ID/g
logD [21]: 2.32
Drug uptake (Lung [22]): 4.31 % ID/g
Drug uptake (Spleen [23]): 6.18 % ID/g
Drug uptake (Stomach [24]): 4.06 %ID
Drug uptake (Stomach [25]): 5.31 %ID
Drug uptake (Liver [26]): 12.3 % ID/g
Drug uptake (Liver [27]): 7.65 % ID/g
Drug uptake (Muscle tissue [28]): 1.3 % ID/g
Drug uptake (Kidney [29]): 4.21 % ID/g
Drug uptake (Heart [30]): 2.45 % ID/g
Drug uptake (Kidney [31]): 8.21 % ID/g
Drug uptake (Brain [32]): 2.29 % ID/g
Drug uptake (Spleen [33]): 4.45 % ID/g
Drug uptake (Spleen [34]): 7.16 % ID/g
Drug uptake (Brain [35]): 1.04 % ID/g
Drug uptake (Blood [36]): 13.91 % ID/g
Drug uptake (Heart [37]): 3.52 % ID/g
Drug uptake (Liver [38]): 9.3 % ID/g
Drug uptake (Brain [39]): 1.6 % ID/g
Drug uptake (Heart [40]): 1.53 % ID/g
Drug uptake (Kidney [41]): 9.31 % ID/g
Drug uptake (Blood [42]): 4.9 % ID/g
Drug uptake (Muscle tissue [43]): 0.92 % ID/g
Drug uptake (Brain [44]): 0.42 % ID/g
Drug uptake (Kidney [45]): 5.71 % ID/g
Drug uptake (Muscle tissue [46]): 1.63 % ID/g
Drug uptake (Stomach [47]): 0.71 %ID
Drug uptake (Lung [48]): 21.76 % ID/g
Drug uptake (Spleen [49]): 6 % ID/g
Drug uptake (Lung [50]): 9.05 % ID/g
Drug uptake (Lung [51]): 11.13 % ID/g
Drug uptake (Brain [52]): 0.21 % ID/g
Drug uptake (Stomach [53]): 4.14 %ID
Drug uptake (Heart [54]): 1.21 % ID/g
Drug uptake (Muscle tissue [55]): 0.65 % ID/g
